{"source": "ChEMBL document CHEMBL1944515", "about": "(J Med Chem, 2012)", "key": {"HeLa [1]": {"system": "HeLa", "test": "Cytotoxicity against human HeLa cells after 72 hrs by MTT assay", "format": "functional, cell-based"}, "[2]": {"test": "Inhibition of bovine tubulin polymerisation after 20 mins by turbidimetric analysis", "parameters": "species or system Bos taurus", "in_short": "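Bovine brain tubulin at 10 μM was preincubated with varying compound concentrations in glutamate buffer at 30 °C, cooled to 0 °C, and 0.4 mM GTP added. Samples were warmed to 30 °C and assembly followed by turbidity at 350 nm.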"}, "Bos taurus": {"species_on_record": "Bos taurus", "test": "Displacement of [3H]colchicine from bovine tubulin at 5 uM by DEAE-cellulose filter method", "in_short": "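Inhibition of [3H]colchicine binding was measured in mixtures of 1 μM tubulin, 5 μM [3H]colchicine and 5 μM test compound. Results are percent inhibition of binding.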"}, "LoVo [3]": {"system": "LoVo", "test": "Cytotoxicity against human doxorubicin-resistant LoVo cells after 72 hrs by MTT assay", "format": "functional, cell-based", "in_short": "(§1)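 Cells seeded at 8 × 10^3 per well and left 18 h at 37 °C, 5% CO2, then given fresh medium with compound at a range of concentrations for 72 h; DMSO at most 0.25% final. Viability read by MTT relative to 0.25% DMSO-treated cells. […] LoVoDoxo kept in Ham's F12 with 0.1 μg/mL doxorubicin; A549-T12 kept in DMEM with 12 nM paclitaxel.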"}, "LoVo [4]": {"system": "LoVo", "test": "Resistance ratio of IC50 for human doxorubicin-resistant LoVo cells to human LoVo cells", "format": "functional"}, "CCRF-CEM [5]": {"system": "CCRF-CEM", "test": "Cytotoxicity against human CEM cells after 72 hrs by MTT assay", "format": "functional, cell-based", "in_short": "as §1"}, "CCRF-CEM [6]": {"system": "CCRF-CEM", "test": "Resistance ratio of IC50 for human CEM/VBL100 cells to IC50 for human CEM cells", "format": "functional"}, "[7]": {"test": "Cytotoxicity against human A549-T12 cells after 72 hrs by MTT assay", "format": "functional, cell-based", "settings": "A549, 72 h", "in_short": "as §1"}, "A549": {"system": "A549", "test": "Resistance ratio of IC50 for human A549-T12 cells to IC50 for human A549 cells", "format": "functional"}, "HeLa [8]": {"system": "HeLa", "test": "Induction of cell cycle arrest in human HeLa cells assessed as G2/M phase cells at 60 nM after 24 hrs by flow cytometry", "format": "functional", "in_short": "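Exponentially growing HeLa cells (5 × 10^5) were treated 24 h at 15–250 nM. Cells were fixed in ice-cold 70% ethanol, lysed with RNase A/0.1% Triton X-100 buffer and stained with propidium iodide. DNA content was measured by flow cytometry to score G2/M fraction. Mean ± SEM of three independent experiments.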"}, "HeLa [9]": {"system": "HeLa", "test": "Induction of apoptosis in human HeLa cells assessed as decrease in cdc25c level at 50 to 100 nM after 24 hrs by Western blot analysis", "format": "functional, cell-based", "settings": "in the assay text read “48 hrs” for “24 hrs”", "in_short": "(§2)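 HeLa cells were treated for 24 or 48 h, washed in ice-cold PBS and lysed on ice for 30 min; lysates were spun at 15000g, 4 °C. 20 μg protein per lane on SDS-PAGE (7.5–15%), then PVDF. Blocked overnight at 4 °C, primary antibodies 2 h at room temperature, peroxidase secondary 60 min, ECL detection. Blots were reprobed for β-actin as loading control.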"}, "HeLa [10]": {"system": "HeLa", "test": "Induction of apoptosis in human HeLa cells assessed as late apoptotic cells at 100 nM after 48 hrs by FITC conjugated annexin-V/PI staining-based flow cytometry (reference value: 2.9%)", "format": "functional"}, "HeLa [11]": {"system": "HeLa", "test": "Induction of necrosis in human HeLa cells assessed as necrotic cells at 100 nM after 48 hrs by FITC conjugated annexin-V/PI staining-based flow cytometry (reference value: 0.7%)", "format": "functional", "in_short": "(§3)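 Flow cytometry of HeLa cells after 24 or 48 h exposure, double-stained with annexin-V-FITC and propidium iodide. Excitation at 488 nm, emission at 525 nm (FITC) and 585 nm (PI). Quadrants scored as live, early apoptotic, late apoptotic or necrotic cells.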"}, "HeLa [12]": {"system": "HeLa", "test": "Induction of apoptosis in human HeLa cells assessed as increase in annexin-V positive apoptotic cells at 50 to 100 nM by FITC conjugated annexin-V/PI staining-based flow cytometry", "format": "functional, cell-based", "settings": "TDE = time-dependent effect", "in_short": "as §3"}, "HeLa [13]": {"system": "HeLa", "test": "Induction of mitochondrial depolarization in human HeLa cells assessed as JC1 aggregate level after 48 hrs by JC1-based fluorescent staining (reference value: 99.2%)", "format": "functional", "in_short": "(§4)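 Mitochondrial membrane potential in HeLa cells after 24 or 48 h incubation, measured with the JC-1 dye by flow cytometry. Aggregates read as red (590 nm) and monomers as 530 nm; output is the percentage of depolarized cells. Mean ± SEM of three independent experiments.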"}, "HeLa [14]": {"system": "HeLa", "test": "Induction of mitochondrial depolarization in human HeLa cells assessed as JC1 monomer level after 48 hrs by JC1-based fluorescent staining (reference value: 0.8%)", "format": "functional", "in_short": "as §4"}, "HeLa [15]": {"system": "HeLa", "test": "Induction of mitochondrial depolarization in human HeLa cells after 24 to 48 hrs by JC1-based fluorescent staining", "format": "functional, cell-based", "in_short": "as §4"}, "HeLa [16]": {"system": "HeLa", "test": "Induction of mitochondrial depolarization in human HeLa cells at 50 to 100 nM by JC1-based fluorescent staining", "format": "functional, cell-based", "settings": "TDE = time-dependent effect", "in_short": "as §4"}, "HeLa [17]": {"system": "HeLa", "test": "Induction of ROS production in human HeLa cells at 50 to 100 nM after 24 to 48 hrs by H2-DCFDA staining-based flow cytometry", "format": "functional, cell-based", "in_short": "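HeLa cells were exposed for 24 or 48 h, then stained with hydroethidine or H2-DCFDA for ROS and read by flow cytometry. DMSO ≤0.25%. Mean ± SEM of three independent experiments.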"}, "HeLa [18]": {"system": "HeLa", "test": "Induction of apoptosis in human HeLa cells assessed as decrease in XIAP protein expression at 50 to 100 nM after 24 to 48 hrs by Western blot analysis", "format": "functional, cell-based", "in_short": "as §2"}, "HeLa [19]": {"system": "HeLa", "test": "Induction of apoptosis in human HeLa cells assessed as caspase9 activation at 50 to 100 nM after 24 to 48 hrs by Western blot analysis", "format": "functional, cell-based", "in_short": "as §2"}, "HT-29 [20]": {"system": "HT-29", "test": "Anticancer activity against human HT-29 cells xenografted in BALB/c nude mouse assessed as tumor growth inhibition at 100 mg/kg, ip administered on days 0,2 and 4 relative to vehicle treated control", "format": "functional", "settings": "HT-29, ip, route intraperitoneal, read-out: TGI", "in_short": "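HT-29 cells in log phase, suspended at 1 × 10^7 cells/mL in serum-free RPMI 1640, were inoculated (0.2 mL) into dorsal hypodermis of nude mice. At ~300 mm3, 18 mice were randomised to vehicle or two treatment groups (six per group). Dosing was 100 mg/kg ip in DMSO (0.01 mL/g) on days 0, 2 and 4. Caliper tumour volume V = LW²/2 and body weight were tracked versus vehicle.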"}, "HT-29 [21]": {"system": "HT-29", "test": "Anticancer activity against human HT-29 cells xenografted in BALB/c nude mouse assessed as reduction in tumor volume at 100 mg/kg, ip administered on days 0,2 and 4 measured on day 24 relative to vehicle treated control", "format": "functional", "parameters": "scale not given: the % may be the effect or the level left", "settings": "route intraperitoneal", "in_short": "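HT-29 cells in log phase, resuspended in serum-free RPMI 1640 at 1 × 10^7 cells/mL, inoculated 0.2 mL subcutaneously in the back of nude mice. At ~300 mm3, 18 mice were randomized to vehicle or two treatment groups. Dosing: 100 mg/kg in DMSO, ip at 0.01 mL/g, on days 0, 2 and 4. Tumor volume by caliper as (LW2)/2 and body weight recorded; n = 6 per group, mean ± SEM.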"}}, "note": "Calls of active or inactive are those of the source. No cut-off for these calls is given here.", "data": [{"smiles": "CCOc1ccc(-c2nnnn2-c2cc(OC)c(OC)c(OC)c2)cc1", "values": [{"measurement": "IC50", "setting": "HeLa [1]", "value": 1.9, "unit": "nM"}, {"measurement": "IC50", "setting": "[2]", "value": 1100, "unit": "nM"}, {"measurement": "inhibition", "setting": "Bos taurus", "value": 78, "unit": "%"}, {"measurement": "IC50", "setting": "LoVo [3]", "value": 0.7, "unit": "nM"}, {"measurement": "Ratio IC50", "setting": "LoVo [4]", "value": 0.64}, {"measurement": "IC50", "setting": "CCRF-CEM [5]", "value": 3.1, "unit": "nM"}, {"measurement": "Ratio IC50", "setting": "CCRF-CEM [6]", "value": 0.2}, {"measurement": "IC50", "setting": "[7]", "value": 8.2, "unit": "nM"}, {"measurement": "Ratio IC50", "setting": "A549", "value": 1}, {"measurement": "Activity", "setting": "HeLa [8]", "value": ">80", "unit": "%"}, {"measurement": "Activity", "setting": "HeLa [9]", "value": "Active"}, {"measurement": "Activity", "setting": "HeLa [10]", "value": 27.7, "unit": "%"}, {"measurement": "Activity", "setting": "HeLa [11]", "value": 1.8, "unit": "%"}, {"measurement": "Activity", "setting": "HeLa [12]", "value": "tde"}, {"measurement": "Activity", "setting": "HeLa [13]", "value": 0.09, "unit": "%"}, {"measurement": "Activity", "setting": "HeLa [14]", "value": 19.1, "unit": "%"}, {"measurement": "Activity", "setting": "HeLa [15]", "value": "Dose-dependent effect"}, {"measurement": "Activity", "setting": "HeLa [16]", "value": "tde"}, {"measurement": "Activity", "setting": "HeLa [17]", "value": "Active"}, {"measurement": "Activity", "setting": "HeLa [18]", "value": "Active"}, {"measurement": "Activity", "setting": "HeLa [19]", "value": "Active"}, {"measurement": "inhibition in vivo at 100 mg/kg", "setting": "HT-29 [20]", "value": 66, "unit": "%"}, {"measurement": "Activity", "setting": "HT-29 [21]", "value": 66, "unit": "%"}]}]}
